Our source for the MIC, solubility and bioavailability values is ChEMBL document CHEMBL4145497, “Discovery of 2-aminothiazolyl berberine derivatives as effectively antibacterial agents toward clinically drug-resistant Gram-negative Acinetobacter baumanii” (Eur J Med Chem, 2018).

Each structure is given as a SMILES string. Bounds are passed on as bounds.

In data set [1] the test system is Acinetobacter baumannii. In words: Antibacterial activity against drug-resistant Acinetobacter baumannii after 18 to 24 hrs by CLSI two fold serial dilution method. Type of data set: functional.
Data set [2] has as its system Enterococcus faecalis. Kind of data set: Antibacterial activity against drug-resistant Enterococcus faecalis after 18 to 24 hrs by CLSI two fold serial dilution method. Type of data set: functional.
Data set [3] deals with Staphylococcus aureus. In words: Antibacterial activity against Staphylococcus aureus ATCC 25923 after 18 to 24 hrs by CLSI two fold serial dilution method. Type of data set: functional.
In data set [4] the test system is Pseudomonas aeruginosa. Kind of data set: Antibacterial activity against drug-resistant Pseudomonas aeruginosa after 18 to 24 hrs by CLSI two fold serial dilution method. It counts as functional.
Data set [5] has as its system Bacillus subtilis. In words: Antibacterial activity against Bacillus subtilis ATCC 21216 after 18 to 24 hrs by CLSI two fold serial dilution method. It counts as functional.
Data set [6] has as its system Escherichia coli. In words: Antibacterial activity against Escherichia coli DH52 after 18 to 24 hrs by CLSI two fold serial dilution method. Type of data set: functional.
Data set [7] concerns Klebsiella pneumoniae. In words: Antibacterial activity against drug-resistant Klebsiella pneumoniae after 18 to 24 hrs by CLSI two fold serial dilution method. Type of data set: functional.
A short description of data set [8]: Aqueous solubility of the compound in phosphate buffer at pH 7.4 after 3 hrs by UV detection assay. It counts as physicochemical. Summed up:
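Water solubility measured at physiological pH, with berberine as the control.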

Data set [9] relates to Micrococcus luteus. In words: Antibacterial activity against Micrococcus luteus ATCC 4698 after 18 to 24 hrs by CLSI two fold serial dilution method. Type of data set: functional.
A short description of data set [10]: Oral bioavailability in ICR mouse at 10.4 to 83.2 mg/kg after 60 mins by HPLC method. It counts as ADME, organism-based. Particulars: in vivo.
Data set [11] relates to Pseudomonas aeruginosa. Kind of data set: Antibacterial activity against Pseudomonas aeruginosa ATCC 27853 after 18 to 24 hrs by CLSI two fold serial dilution method. It counts as functional.
In data set [12] the test system is Escherichia coli. Kind of data set: Antibacterial activity against drug-resistant Escherichia coli after 18 to 24 hrs by CLSI two fold serial dilution method. Type of data set: functional.
Data set [13] concerns Staphylococcus aureus. Kind of data set: Antibacterial activity against methicillin-resistant Staphylococcus aureus N315 after 18 to 24 hrs by CLSI two fold serial dilution method. It counts as functional.

As to `COc1ccc2cc3[n+](cc2c1OC)CCc1cc2c(cc1-3)OCO2` [BERBERINE], the MIC is 1380 µM in data set [1]; 1380 µM in data set [2]; 340 µM in data set [3]; 1380 µM in data set [4]; 690 to 1380 µM in data set [5]; 690 to 1380 µM in data set [6]. Besides, the MIC is 1380 µM in data set [7]; 690 to 1380 µM in [9]; 690 µM in data set [11]; 1380 µM in [12]; 1380 µM in [13]. The molecule further showed a solubility at 3 h in data set [8] of 86 µg/mL. In addition, the bioavailability in data set [10] was less than 1%.

As usually defined, the MIC is the lowest concentration that inhibits growth of the organism. The solubility is the concentration that dissolves in the medium under given conditions. As a reminder, the bioavailability is dose-corrected exposure relative to a reference, in per cent. Lower therefore signals little systemic uptake.
